{"source": "paper PMC4071626", "about": "(MedChemComm, 2013)", "key": {"Δ49N CHKA2": {"target": "Δ49N CHKA2 (Homo sapiens, UniProt P35790)", "sequence (P35790 50-457 limits assumed, stated change not applied)": "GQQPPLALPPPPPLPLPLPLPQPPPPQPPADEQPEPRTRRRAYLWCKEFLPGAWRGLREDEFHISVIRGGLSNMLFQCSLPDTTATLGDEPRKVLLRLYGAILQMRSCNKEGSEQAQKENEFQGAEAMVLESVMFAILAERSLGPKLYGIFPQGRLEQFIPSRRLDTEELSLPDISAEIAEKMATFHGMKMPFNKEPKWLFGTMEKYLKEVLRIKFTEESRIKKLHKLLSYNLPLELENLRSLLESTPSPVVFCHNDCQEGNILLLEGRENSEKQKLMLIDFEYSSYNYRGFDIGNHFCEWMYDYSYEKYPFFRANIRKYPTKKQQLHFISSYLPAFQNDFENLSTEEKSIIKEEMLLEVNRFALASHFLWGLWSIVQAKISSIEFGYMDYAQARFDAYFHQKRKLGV", "experiment": "Lineweaver-Burk reaction kinetics against Δ49N CHKA2", "assay_type": "biochemical", "conditions": "0.1, 1 or 10 μM inhibitor; choline or ATP varied, the other kept at KM", "procedure,_shortened": "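Δ49N CHKA2 reaction kinetics run without inhibitor or with test compound at 0.1, 1 or 10 μM. Choline varied with ATP fixed at KM, or ATP varied with choline fixed at KM; double-reciprocal (Lineweaver–Burk) plots used to assign inhibition type versus each substrate.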"}, "[1]": {"test_system": "CHK reaction in HCT-116 cells", "experiment": "Inhibition of [3H]PCho formation from [3H]Cho in whole HCT-116 cells", "assay_type": "cell-based, human", "conditions": "HCT-116 cells incubated with [3H]Cho", "procedure,_shortened": "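HCT-116 cells incubated with [3H]Cho plus test compound over a range of concentrations; [3H]PCho formed from [3H]Cho measured to follow dose-dependent change in cellular choline phosphorylation.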"}}}
{"molecule": "CN(C)c1cc[n+](CCCCCCCCCCCCn2cnc3c(N)ncnc32)cc1.[Br-]", "note": "[Compound 12]", "values": [{"measurement": "Type of inhibition (Lineweaver-Burk plots)", "setting": "Δ49N CHKA2", "value": "mixed type of inhibition"}]}
{"molecule": "CN(C)c1cc[n+](CCCCCCCCCCCC[n+]2ccc(N(C)C)cc2)cc1.[Br-].[Br-]", "note": "[Compound 8]", "values": [{"measurement": "Concentration above which [3H]PCho formation is inhibited >75%", "setting": "[1]", "value": "above 6.5 ± 4 μM"}, {"measurement": "Type of inhibition (Lineweaver-Burk plots)", "setting": "Δ49N CHKA2", "value": "competitive with choline, but not with ATP"}]}
{"molecule": "CN(C)c1cc[n+](CCCCCCCCCCCCCC[n+]2ccc(N(C)C)cc2)cc1.[Br-].[Br-]", "note": "[Compound 13]", "values": [{"measurement": "Concentration above which [3H]PCho formation is inhibited >75%", "setting": "[1]", "value": "> 2.4 ± 1", "unit": "µM"}]}
